In ChEMBL document CHEMBL3102769, “Synthesis, docking simulation, biological evaluations and 3D-QSAR study of 5-Aryl-6-(4-methylsulfonyl)-3-(metylthio)-1,2,4-triazine as selective cyclooxygenase-2 inhibitors” (Bioorg Med Chem, 2014) one finds Activity, Time and IC50 data, which are given here for six compounds.

For experiment [1], the system named is Rattus norvegicus. The experiment in a line: Antiinflammatory activity in Wistar rat assessed as change in carrageenan-induced hind paw thickness at 6 mg/kg, ip administered 30 mins prior to carrageenan-challenge measured after 2 hrs (reference value: 1.86 +/- 0.38 mm). The conditions noted are these: route intraperitoneal. It counts as functional.
Experiment [2] relates to Mus musculus. The experiment in a line: Antinociceptive activity in Swiss albino mouse assessed as licking time in secondary inflammatory period at 3 mg/kg, ip administered 30 mins prior to formalin-challenge (reference value: 217 +/- 68.5 seconds). It counts as functional. The conditions noted are these: route intraperitoneal.
In experiment [3] the target is T1, Prostaglandin G/H synthase 1 (Ovis aries, UniProt P05979).
T1 sequence (P05979 whole entry): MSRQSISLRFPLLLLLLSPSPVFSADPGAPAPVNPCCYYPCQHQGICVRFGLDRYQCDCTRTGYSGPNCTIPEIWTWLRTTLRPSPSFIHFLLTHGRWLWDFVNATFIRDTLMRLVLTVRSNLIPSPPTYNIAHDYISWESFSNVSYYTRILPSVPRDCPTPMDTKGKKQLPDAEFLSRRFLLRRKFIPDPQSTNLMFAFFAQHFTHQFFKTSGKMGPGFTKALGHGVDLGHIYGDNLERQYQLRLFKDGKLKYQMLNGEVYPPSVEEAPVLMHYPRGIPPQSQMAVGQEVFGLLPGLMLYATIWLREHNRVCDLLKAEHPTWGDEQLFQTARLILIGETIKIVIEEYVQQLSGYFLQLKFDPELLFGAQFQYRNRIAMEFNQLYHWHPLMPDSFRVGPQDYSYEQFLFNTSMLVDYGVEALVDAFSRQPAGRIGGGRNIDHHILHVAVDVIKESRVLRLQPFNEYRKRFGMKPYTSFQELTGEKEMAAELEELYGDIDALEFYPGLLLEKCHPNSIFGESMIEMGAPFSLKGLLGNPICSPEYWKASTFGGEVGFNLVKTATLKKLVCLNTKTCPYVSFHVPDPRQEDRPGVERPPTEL
Briefly: Inhibition of ovine COX1 using arachidonic acid as substrate by chemiluminescence assay. Put shortly:
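Ovine COX-1 chemiluminescent inhibitor screening kit: heme-catalyzed hydroperoxidase activity generates luminescence with a cyclic naphthalene hydrazide and arachidonic acid substrate. Luminescence serves as the index of catalytic activity. IC50 is the concentration giving 50% inhibition of enzyme activity.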

For experiment [4], the system named is Mus musculus. Briefly: Antinociceptive activity in Swiss albino mouse assessed as licking time in primary neurogenic period at 6 mg/kg, ip administered 30 mins prior to formalin-challenge (reference value: 80 +/- 19 seconds). It counts as functional. The conditions noted are these: route intraperitoneal.
For experiment [5], the system named is Mus musculus. The experiment in a line: Antinociceptive activity in Swiss albino mouse assessed as licking time in primary neurogenic period at 3 mg/kg, ip administered 30 mins prior to formalin-challenge (reference value: 80 +/- 19 seconds). It counts as functional. The conditions noted are these: route intraperitoneal.
The subject of experiment [6] is Rattus norvegicus. The experiment in a line: Antiinflammatory activity in Wistar rat assessed as change in carrageenan-induced hind paw thickness at 6 mg/kg, ip administered 30 mins prior to carrageenan-challenge measured after 1 hr (reference value: 1.84 +/- 0.41 mm). It is filed as functional. The conditions noted are these: route intraperitoneal.
The test system of experiment [7] is Rattus norvegicus. The experiment in a line: Antiinflammatory activity in Wistar rat assessed as change in carrageenan-induced hind paw thickness at 3 mg/kg, ip administered 30 mins prior to carrageenan-challenge measured after 2 hrs (reference value: 1.86 +/- 0.38 mm). It is filed as functional. The conditions noted are these: route intraperitoneal. A general note: In the carrageenan paw model, swelling and tenderness develop within hours.

The subject of experiment [8] is Rattus norvegicus. The experiment in a line: Antiinflammatory activity in Wistar rat assessed as change in carrageenan-induced hind paw thickness at 3 mg/kg, ip administered 30 mins prior to carrageenan-challenge measured after 1 hr (reference value: 1.84 +/- 0.41 mm). It is filed as functional. The conditions noted are these: route intraperitoneal.
Experiment [9] relates to Rattus norvegicus. Briefly: Antiinflammatory activity in Wistar rat assessed as change in carrageenan-induced hind paw thickness at 6 mg/kg, ip administered 30 mins prior to carrageenan-challenge measured after 3 hrs (reference value: 1.78 +/- 0.39 mm). The conditions noted are these: route intraperitoneal. It counts as functional.
In experiment [10] the test system is Mus musculus. Briefly: Antinociceptive activity in Swiss albino mouse assessed as licking time in secondary inflammatory period at 6 mg/kg, ip administered 30 mins prior to formalin-challenge (reference value: 217 +/- 68.5 seconds). It counts as functional. The conditions noted are these: route intraperitoneal.
Experiment [11] concerns Rattus norvegicus. The experiment in a line: Antiinflammatory activity in Wistar rat assessed as change in carrageenan-induced hind paw thickness at 3 mg/kg, ip administered 30 mins prior to carrageenan-challenge measured after 3 hrs (reference value: 1.78 +/- 0.39 mm). The conditions noted are these: route intraperitoneal. It is filed as functional.
In experiment [12] the test system is Rattus norvegicus. The experiment in a line: Antiinflammatory activity in Wistar rat assessed as change in carrageenan-induced hind paw thickness at 5 mg/kg, ip administered 30 mins prior to carrageenan-challenge measured after 2 hrs (reference value: 1.86 +/- 0.38 mm). It is filed as functional. The conditions noted are these: route intraperitoneal.
The test system of experiment [13] is Mus musculus. Briefly: Antinociceptive activity in Swiss albino mouse assessed as licking time in primary neurogenic period at 5 mg/kg, ip administered 30 mins prior to formalin-challenge (reference value: 80 +/- 19 seconds). It is filed as functional. The conditions noted are these: route intraperitoneal.
For experiment [14], the system named is Rattus norvegicus. Briefly: Antiinflammatory activity in Wistar rat assessed as change in carrageenan-induced hind paw thickness at 5 mg/kg, ip administered 30 mins prior to carrageenan-challenge measured after 1 hr (reference value: 1.84 +/- 0.41 mm). The conditions noted are these: route intraperitoneal. It is filed as functional.
Experiment [15] concerns Rattus norvegicus. The experiment in a line: Antiinflammatory activity in Wistar rat assessed as change in carrageenan-induced hind paw thickness at 5 mg/kg, ip administered 30 mins prior to carrageenan-challenge measured after 3 hrs (reference value: 1.78 +/- 0.39 mm). It counts as functional. The conditions noted are these: route intraperitoneal.
In experiment [16] the test system is Mus musculus. The experiment in a line: Antinociceptive activity in Swiss albino mouse assessed as licking time in secondary inflammatory period at 5 mg/kg, ip administered 30 mins prior to formalin-challenge (reference value: 217 +/- 68.5 seconds). It is filed as functional. The conditions noted are these: route intraperitoneal.

A word on the IC50: it is the concentration that inhibits the measured activity by half. Higher therefore signals weaker potency. Regarding `COc1ccc(-c2nc(SC)nnc2-c2ccc(S(C)(=O)=O)cc2)cc1`, the Activity in the experiment with Rattus norvegicus [1] is reported as 0.43 mm; in the experiment with Rattus norvegicus [6], 0.58 mm; with Rattus norvegicus [7], 0.72 mm; in the experiment on Rattus norvegicus [8], 0.96 mm; in the experiment on Rattus norvegicus [9], 0.3 mm; in the experiment with Rattus norvegicus [11], 0.64 mm. The Time in the experiment on Mus musculus [2] is 227 s; in the experiment with Mus musculus [4] it was 49 s; in the experiment on Mus musculus [5], 46 s; in the experiment on Mus musculus [10] it was 118 s. The compound further registered a half-maximal inhibitory concentration (IC50) in [3] of 50.1 µM.
Turning to `CSc1nnc(-c2ccc(S(C)(=O)=O)cc2)c(-c2ccc(Cl)cc2)n1`, the Activity with Rattus norvegicus [1] was 0.58 mm; with Rattus norvegicus [6], 0.89 mm; in the experiment on Rattus norvegicus [7], 0.71 mm; in the experiment on Rattus norvegicus [8], 1 mm; with Rattus norvegicus [9], 0.41 mm; with Rattus norvegicus [11] it was 0.54 mm. Also, the Time is reported as 85 s in the experiment on Mus musculus [2], 37 s in the experiment on Mus musculus [4], 30 s with Mus musculus [5] and 140 s with Mus musculus [10]. This compound also registered an IC50 in [3] of 39.5 µM.
As to `CSc1nnc(-c2ccc(S(C)(=O)=O)cc2)c(-c2ccc(F)cc2)n1`, the Activity in the experiment on Rattus norvegicus [1] is listed as 0.56 mm; in the experiment with Rattus norvegicus [6], 0.75 mm; in the experiment on Rattus norvegicus [7], 1.16 mm; with Rattus norvegicus [8], 1.24 mm; in the experiment with Rattus norvegicus [9], 0.34 mm; in the experiment with Rattus norvegicus [11], 0.97 mm. Moreover, the Time in the experiment on Mus musculus [2] is listed as 127 s; in the experiment with Mus musculus [4] it was 34 s; in the experiment with Mus musculus [5], 52 s; in the experiment with Mus musculus [10], 152 s. Besides, in [3], half-maximal inhibition (IC50) required 51.6 µM.
In the case of `CSc1nnc(-c2ccc(S(C)(=O)=O)cc2)c(-c2ccc(C)cc2)n1`, the Activity in the experiment on Rattus norvegicus [1] stood at 0.8 mm; with Rattus norvegicus [6], 0.98 mm; in the experiment with Rattus norvegicus [7] it was 0.68 mm; in the experiment on Rattus norvegicus [8], 0.87 mm; with Rattus norvegicus [9], 0.67 mm; with Rattus norvegicus [11] it was 0.55 mm. Further, the Time in the experiment on Mus musculus [2] turned out to be 175 s; in the experiment with Mus musculus [4], 61 s; in the experiment with Mus musculus [5], 49 s; with Mus musculus [10], 139 s. Moreover, in experiment [3], half-maximal inhibition (IC50) required 52.4 µM.
Consider `CSc1nnc(-c2ccc(S(C)(=O)=O)cc2)c(-c2ccccc2)n1`, for which the Activity was found to be 0.94 mm in the experiment on Rattus norvegicus [1]; 1.09 mm with Rattus norvegicus [6]; 1.77 mm with Rattus norvegicus [7]; 1.45 mm in the experiment with Rattus norvegicus [8]; 0.83 mm in the experiment on Rattus norvegicus [9]; 1.19 mm with Rattus norvegicus [11]. For the same compound, the Time is on record as 133 s in the experiment with Mus musculus [2], 58 s in the experiment with Mus musculus [4], 57 s with Mus musculus [5] and 155 s with Mus musculus [10]. The same compound registered an IC50 in experiment [3] of 54.4 µM.
For `COc1ccc2c(c1)c(CC(=O)O)c(C)n2C(=O)c1ccc(Cl)cc1` [INDOMETHACIN], the Activity in the experiment on Rattus norvegicus [12] came out at 0.81 mm; in the experiment on Rattus norvegicus [14], 1.05 mm; with Rattus norvegicus [15] it was 0.57 mm. In addition, the Time is listed as 45 s in the experiment with Mus musculus [13] and 127 s in the experiment on Mus musculus [16].
